Publication PMC4126877 (Molecular cancer therapeutics, 2014)
Where “and” joins values, the source holds several entries; their conditions need not be identical. Equal entries are not always repeated. Where two headings read alike, the source gives them in different places.

What was measured:
Chk2 = conditions: cited from earlier work
recombinant TDP1 = recombinant TDP1 (Homo sapiens, UniProt Q9NUW8); test: Recombinant TDP1 gel-based assay; format: biochemical
Method in brief: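 Gel-based cleavage assay: 1 nM 5′-[32P]-labeled single-stranded oligonucleotide with a 3′-phosphotyrosine (N14Y) incubated with 10 pM recombinant TDP1, ± inhibitor, 15 min, room temperature. Parallel reactions in HTS buffer: 1X PBS pH 7.4, 80 mM KCl, 0.01% Tween-20. Gels dried, PhosphorImager-scanned, quantified by densitometry.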

[1] = molecular target: endogenous human TDP1 from whole cell extracts (DT40 hTDP1) (Homo sapiens, UniProt Q9NUW8); test: Whole cell extract; format: biochemical
endogenous human TDP1 from whole cell extracts (DT40 hTDP1), sequence (Q9NUW8 whole entry): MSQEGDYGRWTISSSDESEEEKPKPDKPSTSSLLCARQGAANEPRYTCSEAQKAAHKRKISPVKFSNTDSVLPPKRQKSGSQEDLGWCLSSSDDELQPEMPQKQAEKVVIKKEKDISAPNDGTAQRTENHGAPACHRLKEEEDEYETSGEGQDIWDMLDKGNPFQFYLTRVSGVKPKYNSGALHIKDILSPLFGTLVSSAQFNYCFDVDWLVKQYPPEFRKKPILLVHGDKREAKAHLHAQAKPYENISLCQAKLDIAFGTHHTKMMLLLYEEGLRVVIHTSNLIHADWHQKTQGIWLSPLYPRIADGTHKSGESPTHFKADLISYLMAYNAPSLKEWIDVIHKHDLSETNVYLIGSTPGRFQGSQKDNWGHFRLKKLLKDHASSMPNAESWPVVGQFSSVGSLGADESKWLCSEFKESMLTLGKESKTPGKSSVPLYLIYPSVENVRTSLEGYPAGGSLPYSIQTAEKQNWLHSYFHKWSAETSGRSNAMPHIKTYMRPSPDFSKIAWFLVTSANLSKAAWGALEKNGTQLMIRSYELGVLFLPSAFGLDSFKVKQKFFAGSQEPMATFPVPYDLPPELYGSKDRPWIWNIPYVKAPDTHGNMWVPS

recombinant human TDP2 = molecular target: T1, recombinant human TDP2 (Homo sapiens, UniProt O95551); test: Recombinant TDP2 counter-screening assay; format: biochemical; conditions: for activity against TDP2 (in words): tested up to 111 µM
T1 sequence (O95551 1-362): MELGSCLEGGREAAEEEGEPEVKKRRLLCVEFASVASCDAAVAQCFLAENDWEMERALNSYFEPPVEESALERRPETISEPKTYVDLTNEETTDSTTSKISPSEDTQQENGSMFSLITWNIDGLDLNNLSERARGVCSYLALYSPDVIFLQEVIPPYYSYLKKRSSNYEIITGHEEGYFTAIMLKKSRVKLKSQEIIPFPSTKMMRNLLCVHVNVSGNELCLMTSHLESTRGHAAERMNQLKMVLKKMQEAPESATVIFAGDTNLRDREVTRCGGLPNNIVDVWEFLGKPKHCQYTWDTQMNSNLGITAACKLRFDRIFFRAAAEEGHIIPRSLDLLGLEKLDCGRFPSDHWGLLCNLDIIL
Method in brief: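 Counter-screen: 1 nM α32P-cordycepin-3′-labeled 18-mer single-stranded oligonucleotide incubated with 25 pM recombinant human TDP2, ± inhibitor, 15 min, room temperature. Reactions terminated and processed as the TDP1 gel assays: gel run, PhosphorImager exposure, densitometry.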

DT40 hTDP1 cells = format: cell-based; conditions: 72 h
[2] = read-out: IC50 TDP1 REC, recombinant TDP1, WCE buffer

recombinant TDP1, sequence (Q9NUW8 whole entry): as the sequence (Q9NUW8 whole entry) above

Row | Structure (SMILES) | inhibition of REC-TDP1 (in words) (recombinant TDP1) | activity against TDP2 (in words) (recombinant human TDP2) | cytotoxicity (DT40 hTDP1 cells) | synergistic effect in combination with CPT (DT40 hTDP1 cells) | IC50 (recombinant TDP1; [2]) | also measured
1 | CN[C@@H]1C[C@H]2O[C@@](C)([C@@H]1OC)n1c3ccccc3c3c4c(c5c6ccccc6n2c5c31)C(=O)N[C@H]4O [7-hydroxystaurosporine (UCN-01), 7-hydroxystaurosporine] | – | – | – | – | – | inhibition of Chk2 purified from cell extract by immunoprecipitation (Chk2): found to inhibit; inhibition of recombinant Chk2 enzyme (Chk2): ineffective
2 | O=C(O)c1ccc(-c2ccc(C=C3NC(=O)N(Cc4ccccc4F)C3=O)o2)cc1 [JLT048, 4-(5-[{[1-(2-fluorobenzyl)-2,5-dioxo-4-imidazolidinylidene]methyl]}-2furyl)benzoic acid] | inhibited REC-TDP1 at low micromolar concentrations | also inhibited TDP2, albeit with higher IC50 values | did not exhibit any cytotoxicity | no synergistic effect | – | IC50 (recombinant TDP1): 7.7 ± 1.8 µM; IC50 ([1]; IC50 TDP1 WCE, WCE buffer): 115 µM and 148 µM; IC50 (recombinant human TDP2): 32 ± 10 µM
3 | Cc1ccc(Nc2nn3c(=O)c4ccccc4nc3s2)cc1C [NCGC00183674] | inhibited REC-TDP1 at low micromolar concentrations | only marginal activity against TDP2 at 111 µM | did not exhibit any cytotoxicity | no synergistic effect | 12.1 ± 1.7 µM | IC50 ([1]; read-out: IC50 TDP1 WCE, WCE buffer): 51 µM and 59 µM; selectivity for TDP1 versus TDP2 (recombinant human TDP2): higher selectivity for TDP1; IC50 (recombinant human TDP2; read-out: IC50 TDP2 REC, recombinant TDP2): > 111 µM
4 | O=c1c2ccccc2nc2sc(Nc3ccc4c(c3)CCC4)nn12 [NCGC00183964] | – | – | – | – | 81 µM | reduction in potency, WCE buffer vs HTS buffer (recombinant TDP1; REC-TDP1): 25 fold
